The values below come from ChEMBL document CHEMBL5661979, “Pharmacological inhibition of BMK1 suppresses tumor growth through promyelocytic leukemia protein” (Cancer Cell, 2010).

A word on the inhibition: it is the drop in the measured response relative to a control, in per cent. By IC50 is commonly meant the point on the concentration scale where inhibition reaches its midpoint. A low value points to greater potency in that assay.

Where only a bound is given, the exact number is not on record here.

The nature of series [1]: Plasma concentration in C57Bl/6 mouse at 50 mg/kg, ip administered for 8 day and measured 8 hr post last dose by LC-MS/MS analysis. It counts as ADME, organism-based.
In series [2] the target is MAP/microtubule affinity-regulating kinase 3 (Homo sapiens, UniProt P27448). The series is described as follows: Inhibition of MARK3 in human HeLa cells lysate at 50 uM pre incubated for 15 mins followed by ADP acyl phosphate probe addition and measured after 10 mins by LC-MS/MS analysis relative to control. As to conditions: time 25.0 min. It counts as subcellular.
In series [3] the target is T1, EKC/KEOPS complex subunit TP53RK (Homo sapiens) (UniProt Q96S44).
T1 sequence (whole entry): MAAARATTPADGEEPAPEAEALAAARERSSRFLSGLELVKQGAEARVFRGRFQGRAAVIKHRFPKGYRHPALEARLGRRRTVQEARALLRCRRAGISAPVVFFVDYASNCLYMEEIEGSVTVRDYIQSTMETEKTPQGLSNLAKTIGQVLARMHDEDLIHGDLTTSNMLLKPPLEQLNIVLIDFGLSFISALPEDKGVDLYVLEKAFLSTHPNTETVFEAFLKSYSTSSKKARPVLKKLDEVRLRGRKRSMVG
Nature of the series: Inhibition of PRPK in human HeLa cells lysate at 10 uM pre incubated for 15 mins followed by ATP acyl phosphate probe addition and measured after 10 mins by LC-MS/MS analysis relative to control. In kind it is subcellular. The following applies: time 25.0 min.

In series [4] the target is IKK epsilon/TBK1 (Homo sapiens) (UniProt Q14164+Q9UHD2). The series is described as follows: Inhibition of IKKE/TBK1 in human HeLa cells lysate at 2 uM pre incubated for 15 mins followed by ADP acyl phosphate probe addition and measured after 10 mins by LC-MS/MS analysis relative to control. It counts as subcellular. As to conditions: time 25.0 min.
Series [5] has as its target Macrophage-stimulating protein receptor (Homo sapiens, UniProt Q04912). The series is described as follows: Inhibition of RON in human HeLa cells lysate at 50 uM pre incubated for 15 mins followed by ADP acyl phosphate probe addition and measured after 10 mins by LC-MS/MS analysis relative to control. In kind it is subcellular. The following applies: time 25.0 min.
Series [6] deals with T2, Aurora kinase A (Homo sapiens) (UniProt O14965).
T2 sequence (whole entry): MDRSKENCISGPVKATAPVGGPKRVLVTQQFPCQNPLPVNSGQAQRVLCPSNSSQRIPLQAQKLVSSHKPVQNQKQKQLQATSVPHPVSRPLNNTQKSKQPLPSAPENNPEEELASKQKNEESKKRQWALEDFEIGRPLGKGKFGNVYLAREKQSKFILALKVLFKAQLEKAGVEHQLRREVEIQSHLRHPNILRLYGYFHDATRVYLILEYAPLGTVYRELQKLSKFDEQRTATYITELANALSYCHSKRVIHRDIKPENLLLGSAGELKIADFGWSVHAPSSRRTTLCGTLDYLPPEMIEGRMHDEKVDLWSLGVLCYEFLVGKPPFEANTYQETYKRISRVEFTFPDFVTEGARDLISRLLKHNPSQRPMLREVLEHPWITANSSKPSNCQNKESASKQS
Nature of the series: Inhibition of AurA in human HeLa cells lysate at 50 uM pre incubated for 15 mins followed by ATP acyl phosphate probe addition and measured after 10 mins by LC-MS/MS analysis relative to control. In kind it is subcellular. The following applies: time 25.0 min. In outline: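 KiNativ-type profiling in HeLa lysate (5 mg/mL total protein). Lysate preincubated 15 min with inhibitor at 50, 10, 2, 0.8 or 0 μM, then ATP or ADP acylphosphate probe added (5 μM final) for 10 min. Reaction stopped with urea and analysed by targeted MS, using up to four fragment ions per kinase peptide-probe conjugate. % inhibition calculated against untreated lysate. Duplicate reactions.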

In series [7] the target is T3, Phosphatidylinositol 5-phosphate 4-kinase type-2 alpha (Homo sapiens) (UniProt P48426).
T3 sequence (whole entry): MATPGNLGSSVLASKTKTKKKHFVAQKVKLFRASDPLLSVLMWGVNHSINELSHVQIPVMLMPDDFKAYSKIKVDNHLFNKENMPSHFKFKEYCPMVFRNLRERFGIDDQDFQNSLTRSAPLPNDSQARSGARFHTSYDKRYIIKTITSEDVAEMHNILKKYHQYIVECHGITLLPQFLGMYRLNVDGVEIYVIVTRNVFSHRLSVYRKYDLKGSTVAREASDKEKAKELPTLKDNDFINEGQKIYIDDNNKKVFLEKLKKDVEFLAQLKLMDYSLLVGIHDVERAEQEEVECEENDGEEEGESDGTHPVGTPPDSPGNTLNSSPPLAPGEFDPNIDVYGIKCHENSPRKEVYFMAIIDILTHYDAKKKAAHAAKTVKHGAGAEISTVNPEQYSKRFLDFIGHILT
The series is described as follows: Inhibition of PIP5K2A LIP site in human HeLa cells lysate at 10 uM pre incubated for 15 mins followed by ADP acyl phosphate probe addition and measured after 10 mins by LC-MS/MS analysis relative to control. It counts as subcellular. The following applies: time 25.0 min.

Series [8] in a line: Inhibition of MST4/YSK1 in human HeLa cells lysate at 2 uM pre incubated for 15 mins followed by ADP acyl phosphate probe addition and measured after 10 mins by LC-MS/MS analysis relative to control. As to conditions: 25 min, condition cancer.
Another series addresses Insulin receptor (Homo sapiens, UniProt P06213). Nature of the series: Inhibition of INSR in human HeLa cells lysate at 50 uM pre incubated for 15 mins followed by ADP acyl phosphate probe addition and measured after 10 mins by LC-MS/MS analysis relative to control. It counts as subcellular. The following applies: time 25.0 min.
The target in series [9] is Phosphatidylinositol 3-kinase catalytic subunit type 3 (Homo sapiens, UniProt Q8NEB9). Nature of the series: Inhibition of PIK3C3 in human HeLa cells lysate pre incubated for 15 mins followed by ATP acyl phosphate probe addition and measured after 10 mins by LC-MS/MS analysis. It counts as subcellular.
Series [10] concerns the target Serine/threonine-protein kinase 24 (Homo sapiens, UniProt Q9Y6E0). The series is described as follows: Inhibition of MST3 in human HeLa cells lysate at 50 uM pre incubated for 15 mins followed by ATP acyl phosphate probe addition and measured after 10 mins by LC-MS/MS analysis relative to control. It counts as subcellular. As to conditions: time 25.0 min.
For series [11], the target named is Inhibitor of nuclear factor kappa-B kinase subunit alpha (Homo sapiens, UniProt O15111). Nature of the series: Inhibition of IKKA in human HeLa cells lysate pre incubated for 15 mins followed by ATP acyl phosphate probe addition and measured after 10 mins by LC-MS/MS analysis. In kind it is subcellular.
Series [12] concerns the target Ribosomal protein S6 kinase alpha-3 (Homo sapiens, UniProt P51812). The series is described as follows: Inhibition of RSK2 in human HeLa cells lysate pre incubated for 15 mins followed by ATP acyl phosphate probe addition and measured after 10 mins by LC-MS/MS analysis. In kind it is subcellular.
Series [13] addresses Interleukin-1 receptor-associated kinase 4 (Homo sapiens, UniProt Q9NWZ3). The series is described as follows: Inhibition of IRAK4 in human HeLa cells lysate pre incubated for 15 mins followed by ATP acyl phosphate probe addition and measured after 10 mins by LC-MS/MS analysis. It counts as subcellular.
For series [14], the target named is Casein kinase I isoform alpha (Homo sapiens, UniProt P48729). Nature of the series: Inhibition of CK1alpha in human HeLa cells lysate pre incubated for 15 mins followed by ATP acyl phosphate probe addition and measured after 10 mins by LC-MS/MS analysis. It counts as subcellular.
For the next series, the target named is PKC alpha and beta-2 (Homo sapiens, UniProt P17252+P05771). The series is described as follows: Inhibition of PKCalpha/beta in human HeLa cells lysate at 50 uM pre incubated for 15 mins followed by ATP acyl phosphate probe addition and measured after 10 mins by LC-MS/MS analysis relative to control. In kind it is subcellular. The following applies: time 25.0 min.
PKC alpha and beta-2, sequence (P05771 whole entry, looked up): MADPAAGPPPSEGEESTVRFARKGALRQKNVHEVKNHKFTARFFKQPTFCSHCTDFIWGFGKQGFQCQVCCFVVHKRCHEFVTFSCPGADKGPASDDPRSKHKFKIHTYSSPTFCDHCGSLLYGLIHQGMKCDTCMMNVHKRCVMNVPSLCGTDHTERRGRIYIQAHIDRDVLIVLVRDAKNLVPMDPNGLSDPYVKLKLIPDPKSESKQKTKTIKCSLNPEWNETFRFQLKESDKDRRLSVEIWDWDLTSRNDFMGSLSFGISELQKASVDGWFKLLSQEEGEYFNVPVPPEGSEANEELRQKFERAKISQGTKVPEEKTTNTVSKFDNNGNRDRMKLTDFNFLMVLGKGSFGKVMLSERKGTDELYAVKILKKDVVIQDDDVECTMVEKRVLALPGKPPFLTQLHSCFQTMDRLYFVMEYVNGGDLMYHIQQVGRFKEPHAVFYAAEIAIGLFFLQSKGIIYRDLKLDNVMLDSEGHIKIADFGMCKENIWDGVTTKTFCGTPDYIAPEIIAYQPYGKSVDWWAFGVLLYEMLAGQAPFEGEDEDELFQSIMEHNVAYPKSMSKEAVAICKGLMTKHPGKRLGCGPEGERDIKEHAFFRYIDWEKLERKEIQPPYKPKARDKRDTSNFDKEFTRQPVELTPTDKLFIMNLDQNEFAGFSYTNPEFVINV

Insulin receptor, sequence (P06213 28-758 limits assumed): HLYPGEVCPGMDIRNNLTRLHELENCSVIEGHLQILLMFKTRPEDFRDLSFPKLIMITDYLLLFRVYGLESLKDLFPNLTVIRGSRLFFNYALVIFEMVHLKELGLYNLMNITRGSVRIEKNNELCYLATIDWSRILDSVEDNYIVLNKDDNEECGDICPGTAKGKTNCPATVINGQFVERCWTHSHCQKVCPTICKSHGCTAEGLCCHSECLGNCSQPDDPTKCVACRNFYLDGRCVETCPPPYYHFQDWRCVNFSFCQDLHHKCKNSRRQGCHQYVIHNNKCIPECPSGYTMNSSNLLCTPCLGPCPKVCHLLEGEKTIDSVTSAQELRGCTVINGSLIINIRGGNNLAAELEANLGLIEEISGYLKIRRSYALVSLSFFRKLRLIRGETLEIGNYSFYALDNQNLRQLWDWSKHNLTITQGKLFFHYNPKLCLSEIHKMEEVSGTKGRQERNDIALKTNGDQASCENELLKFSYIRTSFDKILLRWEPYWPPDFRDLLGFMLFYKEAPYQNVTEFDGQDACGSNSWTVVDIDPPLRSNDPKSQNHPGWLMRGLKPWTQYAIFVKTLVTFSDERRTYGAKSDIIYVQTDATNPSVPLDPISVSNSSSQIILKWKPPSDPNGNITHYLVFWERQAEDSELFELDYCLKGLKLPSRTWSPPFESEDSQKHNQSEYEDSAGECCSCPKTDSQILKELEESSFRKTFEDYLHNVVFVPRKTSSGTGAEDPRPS
Insulin receptor, sequence (P06213 763-1382 limits assumed): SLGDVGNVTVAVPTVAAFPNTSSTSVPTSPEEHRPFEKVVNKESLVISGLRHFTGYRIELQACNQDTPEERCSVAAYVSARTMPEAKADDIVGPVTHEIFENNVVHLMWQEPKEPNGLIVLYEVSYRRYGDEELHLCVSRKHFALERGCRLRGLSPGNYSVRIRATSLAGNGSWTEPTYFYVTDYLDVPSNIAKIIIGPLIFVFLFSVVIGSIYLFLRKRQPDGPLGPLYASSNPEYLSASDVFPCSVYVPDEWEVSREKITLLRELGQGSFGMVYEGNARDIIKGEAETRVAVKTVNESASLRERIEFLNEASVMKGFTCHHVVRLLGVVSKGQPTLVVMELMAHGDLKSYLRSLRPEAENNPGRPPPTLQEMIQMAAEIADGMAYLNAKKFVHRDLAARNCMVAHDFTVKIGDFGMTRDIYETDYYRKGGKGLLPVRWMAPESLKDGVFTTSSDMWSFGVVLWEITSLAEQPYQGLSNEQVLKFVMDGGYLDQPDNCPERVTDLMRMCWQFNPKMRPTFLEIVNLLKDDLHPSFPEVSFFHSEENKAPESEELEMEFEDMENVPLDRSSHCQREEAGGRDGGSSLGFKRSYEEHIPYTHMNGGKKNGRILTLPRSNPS
Interleukin-1 receptor-associated kinase 4, sequence (Q9NWZ3 whole entry, canonical isoform): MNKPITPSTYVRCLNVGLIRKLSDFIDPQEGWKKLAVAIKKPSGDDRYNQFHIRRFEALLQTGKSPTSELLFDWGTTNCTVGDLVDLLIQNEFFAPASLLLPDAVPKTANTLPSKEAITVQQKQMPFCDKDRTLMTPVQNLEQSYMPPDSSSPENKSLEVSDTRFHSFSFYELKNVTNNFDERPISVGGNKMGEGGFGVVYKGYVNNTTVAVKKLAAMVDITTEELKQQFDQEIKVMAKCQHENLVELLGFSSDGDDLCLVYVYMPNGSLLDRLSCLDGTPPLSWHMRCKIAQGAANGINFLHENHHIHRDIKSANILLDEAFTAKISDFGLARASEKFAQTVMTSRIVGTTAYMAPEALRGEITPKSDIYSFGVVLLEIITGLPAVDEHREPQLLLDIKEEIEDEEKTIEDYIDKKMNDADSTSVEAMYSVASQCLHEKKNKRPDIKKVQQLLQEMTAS
Macrophage-stimulating protein receptor, sequence (Q04912 25-304 limits assumed): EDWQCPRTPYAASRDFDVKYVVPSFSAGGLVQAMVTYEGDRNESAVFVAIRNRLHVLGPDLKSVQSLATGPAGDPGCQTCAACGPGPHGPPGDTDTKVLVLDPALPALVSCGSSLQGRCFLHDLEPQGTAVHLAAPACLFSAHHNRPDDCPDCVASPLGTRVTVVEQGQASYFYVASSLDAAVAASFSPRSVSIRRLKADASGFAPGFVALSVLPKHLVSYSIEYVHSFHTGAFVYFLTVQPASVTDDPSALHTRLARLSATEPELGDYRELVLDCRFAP
Macrophage-stimulating protein receptor, sequence (Q04912 310-1400 limits assumed): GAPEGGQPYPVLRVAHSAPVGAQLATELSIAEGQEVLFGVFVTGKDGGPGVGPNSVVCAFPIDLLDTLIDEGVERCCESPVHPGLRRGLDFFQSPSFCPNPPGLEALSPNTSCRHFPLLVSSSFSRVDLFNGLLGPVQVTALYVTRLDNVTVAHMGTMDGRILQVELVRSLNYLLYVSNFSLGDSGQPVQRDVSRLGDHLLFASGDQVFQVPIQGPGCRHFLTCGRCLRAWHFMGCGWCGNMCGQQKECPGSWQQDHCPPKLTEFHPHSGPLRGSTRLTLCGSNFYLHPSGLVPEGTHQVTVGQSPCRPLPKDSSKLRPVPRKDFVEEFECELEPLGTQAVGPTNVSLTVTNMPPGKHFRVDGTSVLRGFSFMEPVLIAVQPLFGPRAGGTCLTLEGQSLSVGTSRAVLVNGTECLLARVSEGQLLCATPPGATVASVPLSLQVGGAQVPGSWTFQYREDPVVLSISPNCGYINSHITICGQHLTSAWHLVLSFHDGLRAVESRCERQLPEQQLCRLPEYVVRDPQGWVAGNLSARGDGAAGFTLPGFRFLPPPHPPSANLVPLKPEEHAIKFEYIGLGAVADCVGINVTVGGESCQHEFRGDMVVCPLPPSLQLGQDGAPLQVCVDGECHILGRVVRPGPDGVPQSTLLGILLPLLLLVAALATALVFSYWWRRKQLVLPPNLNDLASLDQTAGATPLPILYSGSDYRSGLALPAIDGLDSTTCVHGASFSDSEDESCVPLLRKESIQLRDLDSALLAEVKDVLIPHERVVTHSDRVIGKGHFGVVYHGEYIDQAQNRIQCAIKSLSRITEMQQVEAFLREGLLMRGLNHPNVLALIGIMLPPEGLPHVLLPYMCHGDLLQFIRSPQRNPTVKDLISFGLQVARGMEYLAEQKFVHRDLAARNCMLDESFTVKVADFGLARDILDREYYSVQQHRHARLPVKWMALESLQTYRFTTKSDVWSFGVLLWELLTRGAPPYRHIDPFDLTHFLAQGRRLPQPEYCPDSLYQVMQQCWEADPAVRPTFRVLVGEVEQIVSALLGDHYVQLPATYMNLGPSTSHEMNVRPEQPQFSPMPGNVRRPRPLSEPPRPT
Serine/threonine-protein kinase 24, sequence (Q9Y6E0 whole entry, looked up): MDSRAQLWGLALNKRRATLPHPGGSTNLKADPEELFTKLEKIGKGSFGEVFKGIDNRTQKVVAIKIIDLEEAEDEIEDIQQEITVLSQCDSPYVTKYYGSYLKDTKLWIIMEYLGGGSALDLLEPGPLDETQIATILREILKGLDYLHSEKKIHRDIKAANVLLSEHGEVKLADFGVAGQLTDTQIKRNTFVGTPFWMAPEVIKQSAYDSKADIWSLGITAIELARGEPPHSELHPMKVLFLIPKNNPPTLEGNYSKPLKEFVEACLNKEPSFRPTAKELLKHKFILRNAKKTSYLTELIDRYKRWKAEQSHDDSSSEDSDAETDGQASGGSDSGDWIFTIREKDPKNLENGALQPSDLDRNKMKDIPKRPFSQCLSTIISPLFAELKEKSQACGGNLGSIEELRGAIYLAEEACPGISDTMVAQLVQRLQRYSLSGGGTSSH

`CCOc1cc(N2CCC(O)CC2)ccc1Nc1ncc2c(n1)N(C)c1ccccc1C(=O)N2C`: the concentration at 192 h in series [1] worked out at 12.8 µM. The inhibition in series [2] is -3.3%; in series [3], -9.7%; in series [4], -2.6%; in series [5], 24%; in series [6], 13.1%; in series [7], -2.5%. Also, the inhibition on Insulin receptor was -6.5%; in [10], -4.6%; against PKC alpha and beta-2, 14.4%. Besides, the inhibition at 2 µM in series [8] turned out to be 11.3%. The IC50 in [9], in [11], in [12], in series [13] and in series [14] was more than 50 µM each time.
